This passage reports yeast fitness results from the RNAGym collection of RNA variant scans (doi:10.1126/science.aae0568).

Fewer inactive variants are shown than the library holds.

B1: tRNA (parent)
chain: GUUCCGUUGGCGUAAUGGUAACGCGUCUCCCUCCUAAGGAGAAGACUGCGGGUUCGAGUCCCGUACGGAACG

In the data set the parent is B1. Description: yeast fitness relative to wild type (ratio to wild type); higher = fitter; tRNA-Arg(CCU), competitive growth, 37 C, YPD. The method in brief:
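Variants of the tRNA-Arg(CCU) gene, chemically synthesised with a 3% per-site mutation rate at 69 sites, were placed at the native genomic locus in Saccharomyces cerevisiae. The pooled strains were competed in YPD at 37°C for 24 hours in six parallel replicates. Gene amplicons from the start population and from each end population were read by 100-nucleotide paired-end sequencing. Darwinian fitness relative to wild type came from changes in genotype frequencies; genotypes needed ≥ 100 starting reads, and estimates < 0.5 were set to 0.5.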
On to GUUUCGUUGGCGUAAUGGUAACGCGUCUCCCUCCUAAGGAGAAGACUGGGGGUUCGAGUCCCGUACGGAGCG [C4U C49G A70G], for which the yeast fitness is 0.602.
With GUUUCGUUGGCGUAAUGGUAACGCGUCUCCCUCCUAAGGAGAAGAGUGCGGGUUCGAGUCCCGUAGGGAACG [C4U C46G C66G], the yeast fitness was found to be 0.539.
As for GUUUCAUUGGCGUAAUGGUAACGCGUCUCCCUCCUAAGGAGAAGACUGCGGGUUCGAGUCACGUACGGAACG [C4U G6A C61A], the yeast fitness is at most 0.5.
As to GUUUCGUUAGCGUAAUGGUAACGCGUGUCCCACCUAAGGAGAAGACUGCGGAUUCGAGUCCCGUACGGAACG [C4U G9A C27G U32A G52A], the yeast fitness is at most 0.5.
With GUUUCGUUAGUGUAAUGGUAACGCGUCUCCCUCAUAAGGAGAAGACUGCGGGUUCGAGUCCCGUACGGAACG [C4U G9A C11U C34A], the yeast fitness is at most 0.5.
With GUUUCGUUGGCGUAAUGGUAACGCGUCUCCCUCCUAAGGAGAAGACUGCGGGUUCGAGUGUCGUACGAAACG [C4U C60G C61U G68A], the yeast fitness is at most 0.5.
In the case of GUUUCGUUAGCGUAAUGGUAAGGUGUCUCCCUCCUAAGGAGUAGACUGCGGGUUCGAGUCCCGAACAGAACG [C4U G9A C22G C24U A42U U64A G67A], the yeast fitness turned out to be 0.572.
Regarding GUUUCGUUAGCGUAAUGGUAACGCGUCUCCCUGCUAAGGAGAAGACUGCGGGUUCGAGUCCCGUACGGAACG [C4U G9A C33G], the yeast fitness was determined as 0.639.
Under GUUUCGUUAGCGUAAUGGUAACGCGUCUACCUCCUAAGGAGAAGACUGCGGGAUCGAGUCCCGUACGGAACG [C4U G9A C29A U53A] stands at most 0.5; under GUUUCGUUGGCGUAAUGGUAACGCGUCUCCCUCCUAAGGAGAAGACUGGGGGUUCGCGUCCCGUACGGAACG [C4U C49G A57C], at most 0.5; under GUUUCGUUGGCGUAAUGGUAACGCGUCUCCCUCCUAAGGAGAAGACUGCGGGUUAGAGUCCCGUACGGAACG [C4U C55A], 0.701.
GUUUCGUUGGCGUAAUGGUAACGCGUCUCCCUCCUAAGGAGAAGACUGCGGGUUGGAGUCCCGUACGGAACG [C4U C55G]: the yeast fitness turned out to be 0.636.
For the variant GUUUCGUUGGCGUAAUGGUAACGCGUCUCCCUCCUAAGGAGAAGACUGCGGGUUUGAGUCCCGUACGGUACG [C4U C55U A69U], the yeast fitness came out at 0.745.
Under GUUUCGUUGGCGUAAUGGUAACGCGUCUCCCUCCUAAGGAGAAGAGUGCGGGUUCGAGUCCCGUACGGACCG [C4U C46G A70C] stands 1.01; under GUUUCGUUGGCGUAAUGGUAACGCGUCUCCCUCCUAAGGAGAAGACUGUGGGUUAGAGUCCCGUACGGAACG [C4U C49U C55A], at most 0.5.
As for GUUUCAUUGGCGUAAUGGUAACGCGUCUCCCUCCUAAGGAGAAGACUGUGGGUUCGAGUCCCGUACGGAACG [C4U G6A C49U], the yeast fitness came out at 0.706.
In the case of GUUUCGUUAGCGUAAUGGUAACGCGUCUCCCUCCUAAGGUGAAGACUGCGGGUUCGAGUCCCGUACGGAACG [C4U G9A A40U], the yeast fitness turned out to be 1.05.
GUUUCGUUGGCGUAAUGGUAACGCGUCUCCCUCCUAAGGAGAAGACUGGGGGUUCGAGUCCCGUACGAACCG [C4U C49G G68A A70C]: the yeast fitness amounted to 0.606.
The result for GUUUCGUUGGCGUAAUGGUAACGCGUCUCCCUCCUAAGGAGAAGACUGCGGGUUGGAGUCCCGUGGGGAACG [C4U C55G A65G C66G] reads at most 0.5; that for GUUUCGUUGGCGUAAUGGUAACGCGUCUCCCUCCUAAGGAGAAGACUGCGGGUUCGAGUGCCGUACAGAACG [C4U C60G G67A], at most 0.5.
Consider GUUUCGUUGGCGUAAUGGUAACGCGUCUCCCUCCUAAGGAGAAGACUGCGGGUUCGAGUCCCGUAUGGUACG [C4U C66U A69U], for which the yeast fitness came out at 0.677.
Turning to GUUUCGUUGGCGUAAUGGUAACGCGUCUCCCUCCUAAGGAGAAGAGUGCGAAUUCGAGUCCCGUACGGAACG [C4U C46G G51A G52A], the yeast fitness was at most 0.5.
For GUUUCGUUGGCGUAAUGGUAACGCGUCUCCCUCCUAAGGAGAAGAUUGCGGGUUCGAGUCCCGUACGGAGCG [C4U C46U A70G], the yeast fitness was 0.772.
Consider GUUUCGUUGGCGUAAUGGUAACGCGUCUCCCUCCUAAGGAGAAGACUGCGGGUUCGAGUCGCGUAUGGUACG [C4U C61G C66U A69U], for which the yeast fitness is at most 0.5.
Regarding GUUUCGUUGGCGUAAUGGUAACGCGUCUCCCUCCUAAGGAGAAGACUGCGGGUUCGAGUGCCGUACGGCACG [C4U C60G A69C], the yeast fitness was 0.52.
For GUUUCGUUAGCGUAAUGGUAACGGGUCUCCCUCCUACGGAAAAGACUGCGGGUUCGUGUCCCGUACGGAACG [C4U G9A C24G A37C G41A A57U], the yeast fitness was at most 0.5.
In the case of GUUUCGUUGGCGUAAUGGUAACGCGUCUCCCUCCUAAGGAGAAGACUGCGGGUUCGAGUCCGGUACAGAACG [C4U C62G G67A], the yeast fitness is at most 0.5.
With GUUUCGUUGGCGUAAUGGUAACGCGUCUCCCUCCUAAGGAGAAGACUGUGGGUUCGACUCCCGUACGGAACG [C4U C49U G58C], the yeast fitness came out at 0.782.
On to GUUUCGUUAGCGUAAUGGUAACGCGUCUUCCUCCUAAGGAGAAGACUGCGGGUUCGAGUCCCGUACGGAACG [C4U G9A C29U], for which the yeast fitness worked out at 0.567.
As for GUUUCGUUAGCGUAAUGGUAACGCGUCUCCCUCCUAAGGAGAAGACUGCGGGUUCGGGUCCCGUACGGAACG [C4U G9A A57G], the yeast fitness is 0.61.
For GUUUCCUUGGCGUAAUGGUAACGCGUCUCGCUCCUAAGGAGAAGACUGCGGGUUCGAGUUCCGUACGGAACG [C4U G6C C30G C60U], the yeast fitness worked out at 0.546.
For the variant GUUUCGUUAGCGUAAUGGUAACGGGUCUGCCUCCUAAGGAGAAGACUGCGGGUUCGAGUCCCGUACAGAACG [C4U G9A C24G C29G G67A], the yeast fitness was at most 0.5.
Take GUUUCAUUGGCGUAAUGGUAACGCGUCUCCUUCUUAAGGAGAAGACUGCGGGUUCGAGUCCCGUACGGAACG [C4U G6A C31U C34U]: the yeast fitness is at most 0.5.
On to GUUUCGUUGGCGUAAUGGUAACGCGUCUCCCUCCUAAGGAGAAGACUGAGGGUUCGAGUCCCGUUCGGAACG [C4U C49A A65U], for which the yeast fitness was determined as 0.583.
In the case of GUUUCGUUGGCGUAAUGGUAACGCGUCUCCCUCCUAAGGAGAAGACUGCGGGUUCGAGUCCCGUAGGGAACG [C4U C66G], the yeast fitness is 0.75.
Take GUUUCGUUGGCGUAAUGGUAACGCGUCUCCCUCCUAAGGAGAAGAUUGCGGGUUCGAGUCCCGUACGGAACG [C4U C46U]: the yeast fitness is 1.01.
Under GUUUCGUUGGCGUAAUGGUAACGCGUCUCCCUCCUAAGGAGAAGAAUGCGGGUUCGAGUCCCGUACGGAACG [C4U C46A] stands 0.841.
